Laboratory results published in ChEMBL document CHEMBL4043283, “Discovery and Preclinical Development of IIIM-290, an Orally Active Potent Cyclin-Dependent Kinase Inhibitor” (J Med Chem, 2018).
Calls of active or inactive are those of the source. The rule behind the calls is not given here.

Legend:
MOLT-4 = experiment: Antitumor activity against human MOLT4 cells xenografted in CD1 nude mouse assessed as tumor growth inhibition at 50 mg/kg, po qd administered on day 10 to 25 post tumor inoculation relative to control; assay type: functional; conditions: MOLT-4, po, 240 h, read-out: TGI
[1] = Pancreas to plasma partition coefficient, Kp of the compound in BALB/c mouse at 30 mg/kg, po measured at 1 hr; assay type: ADME, organism-based; conditions: pancreas and plasma
[2] = Elimination half life in BALB/c mouse at 1 mg/kg, iv by LC-MS/MS analysis; assay type: ADME, organism-based; conditions: in vivo, read-out: beta t1/2 (converted)
[3] = system: Tyrosine-protein kinase ABL1 (Homo sapiens), P00519 [H396P]; experiment: Inhibition of partial length human ABL1 H396P mutant expressed in mammalian expression system at 0.5 uM by KINOMEscan method relative to control
Method in brief: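 Competition binding screen (KINOMEscan) at 0.5 μM; primary binding read out as % of control, lower values indicating stronger interaction.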

Kidney = experiment: Drug uptake in Sprague-Dawley rat kidney at 30 mg/kg, po after 8 hrs; assay type: ADME, organism-based; conditions: in vivo
MIA PaCa-2 = experiment: Induction of apoptosis in human MIAPaCa2 cells assessed as intracellular vesicle formation after 24 hrs by scanning electron microscopy; assay type: functional, cell-based
Method in brief: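 Cells exposed to different compound concentrations for 24 h on coverslips, fixed in 2.5% glutaraldehyde in 0.1 M phosphate buffer pH 7.2 (4 °C, 24 h), postfixed in 1% OsO4 4 h, ethanol-dehydrated, critical-point dried with HMDS, gold-coated, imaged at 20 kV.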

Question: Which inhibition in vivo at 50 mg/kg (MOLT-4) does the source give for `CN1CC[C@H](c2c(O)cc(O)c3c(=O)cc(/C=C/c4c(Cl)cccc4Cl)oc23)[C@H](O)C1` here?
Answer: Its inhibition in vivo at 50 mg/kg is 40 to 52%.

Question: And the Kp at 1 h [1]?
Answer: Its Kp at 1 h is 24.4.

Question: And the half-life [2]?
Answer: Its half-life is 5.46 h.

Question: And the inhibition [3]?
Answer: The inhibition was greater than 98%.

Question: And the Drug uptake (Kidney)?
Answer: Its Drug uptake is “Active”.

Question: And the Activity (MIA PaCa-2)?
Answer: Its Activity is “Active”.
